In PMC8173612 (ACS Omega, 2021) one finds solubility data, which are given here for 3 compounds.

The nature of data set [1]: Solubility screening of selected solvents. The data set is classed as physicochemical. The method, boiled down:
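Solvent screen in 2-propanol, tetrahydrofuran, cyclohexane and toluene. Solubility of each test compound was determined in each neat solvent at room temperature and at 0 °C. Values are reported in mg/mL.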

For data set [2] the following is noted: in deionized water, cyclohexane, petroleum ether, and hexane; cited from earlier work.
The mark [3] stands for this setting: solvent 2-propanol, RT (25-30 °C).
The mark [4] stands for this setting: solvent cyclohexane, RT (25-30 °C).
Where [5] appears, read: tetrahydrofuran, 0 °C, organic solvent or mixture, thermodynamic from solid.
Setting [6] is: tetrahydrofuran, organic solvent or mixture, thermodynamic from solid.
Where [7] appears, read: toluene, 0 °C, organic solvent or mixture, thermodynamic from solid.
[8] abbreviates: toluene, organic solvent or mixture, thermodynamic from solid.

The structures appear in SMILES notation. ≈ marks a conversion by molar mass, not a printed value. Like-named read-outs stand apart in the source and are kept apart here.

As to `CC(C)OC(=O)NNC(=O)OC(C)C.O=P(c1ccccc1)(c1ccccc1)c1ccccc1` [TPPO-H2DIAD, triphenylphosphine oxide-1,2-isopropylhydrazine dicarboxylate], the solubility in data set [1] (solvent 2-propanol, 0 °C) is recorded as 13.3 mg/mL; in data set [1] (setting [3]), 60.4 mg/mL; in data set [1] (solvent cyclohexane, 0 °C) it was “insoluble”; in data set [1] (setting [4]), “insoluble”; in data set [1] (solvent tetrahydrofuran, 0 °C), 61.0 mg/mL; in data set [1] (solvent tetrahydrofuran, RT (25-30 °C)) it was 157.5 mg/mL. Besides, the solubility in data set [1] (solvent toluene, RT (25-30 °C)) is reported as 23.2 mg/mL.

For `CC(C)(C)OC(=O)N1C[C@@H](F)C[C@H]1CON1C(=O)c2ccccc2C1=O` [compound-6, tert-Butyl (2S,4S)-2-{[(1,3-Dioxo-1,3-dihydro-2H-isoindol-2-yl)oxy]methyl}-4-fluoro-pyrrolidine-1-carboxylate], the solubility result in data set [1] (solvent 2-propanol, 0 °C) is “insoluble”; in data set [1] (setting [3]) it was “insoluble”; in data set [1] (solvent cyclohexane, 0 °C), “insoluble”; in data set [1] (setting [4]) it was “insoluble”; in data set [1] (setting [5]) it was 101 mg/mL (≈ 277 mM); in data set [1] (setting [6]), 124 mg/mL (≈ 342 mM). The solubility is 42.1 mg/mL (≈ 116 mM) in data set [1] (setting [7]) and 46.7 mg/mL (≈ 128 mM) in data set [1] (setting [8]).

Take `O=P(c1ccccc1)(c1ccccc1)c1ccccc1` [TPPO, Triphenylphosphine oxide]: the solubility result is “almost insoluble” in data set [2]; 25.4 mg/mL (≈ 91.3 mM) in data set [1] (2-propanol, 0 °C, organic solvent or mixture, thermodynamic from solid); 46.5 mg/mL (≈ 167 mM) in data set [1] (2-propanol, organic solvent or mixture, thermodynamic from solid); “insoluble” in data set [1] (solvent cyclohexane, 0 °C); “insoluble” in data set [1] (setting [4]); 105 mg/mL (≈ 377 mM) in data set [1] (setting [5]). The results for the solubility in data set [1] (setting [6]), in data set [1] (setting [7]) and in data set [1] (setting [8]) were 170 mg/mL (≈ 610 mM), 42.9 mg/mL (≈ 154 mM) and 44.3 mg/mL (≈ 159 mM), respectively.
